In article PMC4976804 (Current Alzheimer research, 2015):

Legend:
[1] = system: inducible N2aTau^4RDΔK280 cells; assay: Inhibition of Tau aggregation in inducible N2a cells, ThS+ cells counted by FACS; assay type: cell-based
Outline: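 Inducible N2a-Tau4RDΔK280 cells in suspension, with 0.0005% (12 µM) ThS added. Tau induced with 1 µg/ml doxycycline. Compound at 60 µM, or 0–60 µM, for 4 days at 37 °C. Floating and adherent cells pooled, pelleted and PBS-washed. ThS+ cells counted by flow cytometry (ex 495/em 519 nm). Induced DMSO-treated sample set to 100%.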

N2a cells = assay: Cell viability of uninduced N2a cells in the presence of compounds; assay type: cell-based; conditions: 60 µM compound, 4 days 37°C, untreated = 100%
Outline: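 Uninduced N2a cells (no tau expression) grown 4 days at 37 °C in culture medium with test compound at 60 µM, or at several concentrations from 0 to 60 µM. Viability measured by MTT assay per kit instructions. Values normalised to the uninduced compound-untreated sample (100%).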

Structure (SMILES): O=C(NNc1nc(-c2ccc([N+](=O)[O-])cc2)cs1)c1ccc2nc[nH]c2c1 [BSc3094]
- amount of ThS-positive cells (FACS), in words ([1]; 15 µM in the medium, 4 days, N2a cells expressing K18ΔK280): decreases
- reduction of Tau^4RDΔK280 aggregation in N2a cells compared to control ([1]; 60 µM compound, ThS+ cells by FACS): 93%
- effectiveness in reducing aggregation in N2a cells relative to the best hits ([1]; compared to our best hits): 2-3
- viability N2a cells (MTT) (N2a cells): 101.9 ± 3.8%
